# Assays:
# [1] = test system: Rattus norvegicus; test: Distribution of Radioactivity in small intestine of Fisher 344 Rats by intravenous administration of compound after 5 minutes expressed as dose/gram; format: ADME, organism-based; details: in vivo
# Outline: (§1)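 Female Fischer 344 rats, 10-12 weeks old (170-200 g), food and water ad libitum; four rats per time point. About 6.3 μCi given in 0.05 mL saline (pH 7.4, filtered) by lateral tail vein under ether anesthesia. Tissues sampled at 5 min, 1 h, 4 h or 1 day. %ID/g computed from injectate standards; mean and range given.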
# [2] = test system: Rattus norvegicus; test: Distribution of Radioactivity in stomach of Fisher 344 Rats by intravenous administration of compound after 1 hour expressed as dose/gram; format: ADME, organism-based; details: in vivo; outline: as §1
# [3] = test system: Rattus norvegicus; test: Distribution of Radioactivity in spleen of Fisher 344 Rats by intravenous administration of compound after 4 hour expressed as dose/gram; format: ADME, organism-based; details: in vivo; outline: as §1
# [4] = test system: Mus musculus; test: Distribution of Radioactivity in small intestine of CD-1 Mice by intravenous administration of compound after 1 day expressed as dose/gram; format: ADME, organism-based; details: in vivo, 24 h
# Outline: (§2)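 Female CD-1 mice, 7 1/2 weeks old (25-29 g), fed and watered ad libitum. Agent given in physiological saline, pH adjusted to 7.4 and filtered, by lateral tail vein injection under ether anesthesia. Tissues collected at 5 min, 1 h, 4 h and 1 day. Injectate samples counted as standard; results as mean % injected dose/g with range.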
# [5] = test system: Rattus norvegicus; test: Distribution of Radioactivity in blood of Fisher 344 Rats by intravenous administration of compound after 5 minutes expressed as dose/gram; format: ADME, organism-based; details: in vivo
# Outline: (§3)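 Female Fischer 344 rats, 10-12 weeks old (170-200 g), fed and watered ad libitum; four rats per time point. Each received ~6.3 μCi in 0.05 mL saline (pH 7.4, filtered), given by lateral tail vein under ether anesthesia. Tissues taken at 5 min, 1 h, 4 h and 1 day. Injectate standards used; values as mean % injected dose/g with range.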
# [6] = test system: Rattus norvegicus; test: Distribution of Radioactivity in kidneys of Fisher 344 Rats by intravenous administration of compound after 1 day expressed as dose/gram; format: ADME, organism-based, Kidney; details: in vivo, 24 h; outline: as §3
# [7] = test system: Mus musculus; test: Distribution of Radioactivity in kidneys of CD-1 Mice by intravenous administration of compound after 1 day expressed as dose/gram; format: ADME, organism-based, Kidney; details: in vivo, 24 h; outline: as §2
# [8] = test system: Rattus norvegicus; test: Distribution of Radioactivity in small intestine of Fisher 344 Rats by intravenous administration of compound after 1 day expressed as dose/gram; format: ADME, organism-based; details: in vivo, 24 h; outline: as §1
# [9] = test system: Mus musculus; test: Distribution of Radioactivity in stomach of CD-1 Mice by intravenous administration of compound after 5 minutes expressed as dose/gram; format: ADME, organism-based; details: in vivo
# Outline: (§4)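 Female CD-1 mice, 7 1/2 weeks old (25-29 g), fed and watered ad libitum. Radiotracer in physiological saline, pH 7.4, filtered, injected via lateral tail vein under ether anesthesia. Tissues taken at 5 min, 1 h, 4 h or 1 day. Percent injected dose per gram calculated against assayed samples of the injected solution; mean with range reported.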
# [10] = test system: Rattus norvegicus; test: Distribution of Radioactivity in spleen of Fisher 344 Rats by intravenous administration of compound after 1 day expressed as dose/gram; format: ADME, organism-based; details: in vivo, 24 h; outline: as §1
# [11] = test system: Rattus norvegicus; test: Distribution of Radioactivity in kidneys of Fisher 344 Rats by intravenous administration of compound after 4 hour expressed as dose/gram; format: ADME, organism-based, Kidney; details: in vivo; outline: as §3
# [12] = test system: Mus musculus; test: Distribution of Radioactivity in blood of CD-1 Mice by intravenous administration of compound after 5 minutes expressed as dose/gram; format: ADME, organism-based; details: in vivo; outline: as §2
# [13] = test system: Mus musculus; test: Distribution of Radioactivity in spleen of CD-1 Mice by intravenous administration of compound after 5 minutes expressed as dose/gram; format: ADME, organism-based; details: in vivo; outline: as §4
# [14] = test system: Mus musculus; test: Distribution of Radioactivity in pancreas of CD-1 Mice by intravenous administration of compound after 4 hr expressed as dose/gram; format: ADME, organism-based; details: in vivo; outline: as §2
# [15] = test system: Rattus norvegicus; test: Distribution of Radioactivity in pancreas of Fisher 344 Rats by intravenous administration of compound after 1 hour expressed as dose/gram; format: ADME, organism-based; details: in vivo; outline: as §3
# [16] = test system: Mus musculus; test: Distribution of Radioactivity in adrenals of CD-1 Mice by intravenous administration of compound after 1 day expressed as dose/gram; format: ADME, organism-based, Adrenal gland; details: in vivo, 24 h; outline: as §2
# [17] = test system: Rattus norvegicus; test: Distribution of Radioactivity in kidneys of Fisher 344 Rats by intravenous administration of compound after 5 minutes expressed as dose/gram; format: ADME, organism-based, Kidney; details: in vivo; outline: as §3
# [18] = test system: Mus musculus; test: Distribution of Radioactivity in stomach of CD-1 Mice by intravenous administration of compound after 1 day expressed as dose/gram; format: ADME, organism-based; details: in vivo, 24 h; outline: as §4
# [19] = test system: Rattus norvegicus; test: Distribution of Radioactivity in blood of Fisher 344 Rats by intravenous administration of compound after 1 day expressed as dose/gram; format: ADME, organism-based; details: in vivo, 24 h; outline: as §3
# [20] = test system: Rattus norvegicus; test: Distribution of Radioactivity in pancreas of Fisher 344 Rats by intravenous administration of compound after 5 minutes expressed as dose/gram; format: ADME, organism-based; details: in vivo; outline: as §3
# [21] = test system: Rattus norvegicus; test: Distribution of Radioactivity in lungs of Fisher 344 Rats by intravenous administration of compound after 1 hour expressed as dose/gram; format: ADME, organism-based, Lung; details: in vivo; outline: as §3
# [22] = test system: Rattus norvegicus; test: Distribution of Radioactivity in liver of Fisher 344 Rats by intravenous administration of compound after 1 day expressed as dose/gram; format: ADME, organism-based; details: in vivo, 24 h; outline: as §3
# [23] = test system: Mus musculus; test: Distribution of Radioactivity in adrenals of CD-1 Mice by intravenous administration of compound after 4 hr expressed as dose/gram; format: ADME, organism-based, Adrenal gland; details: in vivo; outline: as §2
# [24] = test system: Rattus norvegicus; test: Distribution of Radioactivity in lungs of Fisher 344 Rats by intravenous administration of compound after 1 day expressed as dose/gram; format: ADME, organism-based, Lung; details: in vivo, 24 h; outline: as §3
# [25] = test system: Mus musculus; test: Distribution of Radioactivity in spleen of CD-1 Mice by intravenous administration of compound after 1 hr expressed as dose/gram; format: ADME, organism-based; details: in vivo; outline: as §4
# [26] = test system: Rattus norvegicus; test: Distribution of Radioactivity in adrenals of Fisher 344 Rats by intravenous administration of compound after 1 hour expressed as dose/gram; format: ADME, organism-based, Adrenal gland; details: in vivo; outline: as §3
# [27] = test system: Rattus norvegicus; test: Distribution of Radioactivity in pancreas of Fisher 344 Rats by intravenous administration of compound after 1 day expressed as dose/gram; format: ADME, organism-based; details: in vivo, 24 h; outline: as §3
# [28] = test system: Mus musculus; test: Distribution of Radioactivity in spleen of CD-1 Mice by intravenous administration of compound after 4 hr expressed as dose/gram; format: ADME, organism-based; details: in vivo; outline: as §4
# [29] = test system: Mus musculus; test: Distribution of Radioactivity in kidneys of CD-1 Mice by intravenous administration of compound after 4 hr expressed as dose/gram; format: ADME, organism-based, Kidney; details: in vivo; outline: as §2
# [30] = test system: Rattus norvegicus; test: Distribution of Radioactivity in spleen of Fisher 344 Rats by intravenous administration of compound after 1 hour expressed as dose/gram; format: ADME, organism-based; details: in vivo; outline: as §1
# [31] = test system: Mus musculus; test: Distribution of Radioactivity in stomach of CD-1 Mice by intravenous administration of compound after 1 hr expressed as dose/gram; format: ADME, organism-based; details: in vivo; outline: as §4
# [32] = test system: Rattus norvegicus; test: Distribution of Radioactivity in lungs of Fisher 344 Rats by intravenous administration of compound after 5 minutes expressed as dose/gram; format: ADME, organism-based, Lung; details: in vivo; outline: as §3
# [33] = test system: Rattus norvegicus; test: Distribution of Radioactivity in blood of Fisher 344 Rats by intravenous administration of compound after 1 hour expressed as dose/gram; format: ADME, organism-based; details: in vivo; outline: as §3
# [34] = test system: Rattus norvegicus; test: Distribution of Radioactivity in small intestine of Fisher 344 Rats by intravenous administration of compound after 1 hour expressed as dose/gram; format: ADME, organism-based; details: in vivo; outline: as §1
# [35] = test system: Rattus norvegicus; test: Distribution of Radioactivity in stomach of Fisher 344 Rats by intravenous administration of compound after 4 hour expressed as dose/gram; format: ADME, organism-based; details: in vivo; outline: as §1
# [36] = test system: Rattus norvegicus; test: Distribution of Radioactivity in thymus of Fisher 344 Rats by intravenous administration of compound after 1 day expressed as dose/gram; format: ADME, organism-based; details: in vivo, 24 h; outline: as §1
# [37] = test system: Mus musculus; test: Distribution of Radioactivity in thymus of CD-1 Mice by intravenous administration of compound after 1 hr expressed as dose/gram; format: ADME, organism-based; details: in vivo; outline: as §4
# [38] = test system: Rattus norvegicus; test: Distribution of Radioactivity in lungs of Fisher 344 Rats by intravenous administration of compound after 4 hour expressed as dose/gram; format: ADME, organism-based, Lung; details: in vivo; outline: as §3
substance,measurement,setting,value
"beta-[103,106Ru]Ruthenocenylalanine",Injected,[1],0.62%
same,Injected,[2],0.081%
same,Injected,[3],0.062%
same,Injected,[4],0.059%
same,Injected,[5],1.949%
same,Injected,[6],1.128%
same,Injected,[7],0.871%
same,Injected,[8],0.044%
same,Injected,[9],0.987%
same,Injected,[10],0.065%
same,Injected,[11],1.148%
same,Injected,[12],6.768%
same,Injected,[13],1.348%
same,Injected,[14],0.16%
same,Injected,[15],0.299%
same,Injected,[16],0.556%
same,Injected,[17],5.44%
same,Injected,[18],0.032%
same,Injected,[19],0.051%
same,Injected,[20],0.361%
same,Injected,[21],0.424%
same,Injected,[22],0.15%
same,Injected,[23],0.786%
same,Injected,[24],0.065%
same,Injected,[25],0.384%
same,Injected,[26],0.141%
same,Injected,[27],0.035%
same,Injected,[28],0.206%
same,Injected,[29],1.321%
same,Injected,[30],0.14%
same,Injected,[31],0.326%
same,Injected,[32],1.123%
same,Injected,[33],0.698%
same,Injected,[34],1.421%
same,Injected,[35],0.028%
same,Injected,[36],0.024%
same,Injected,[37],0.35%
same,Injected,[38],0.124%

# Reference: ChEMBL document CHEMBL1122792, “Synthesis and biological evaluation of radiolabeled beta-ruthenocenylalanine” (J Med Chem, 1984)
